Experiment [1] deals with Candida albicans. The experiment is described as follows: Antimicrobial activity against Candida albicans UCD FRI after 16 to 18 hrs by microbroth dilution assay. It counts as functional. In short, it runs like this: (§1)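 Broth microdilution susceptibility testing, adapted with minor changes from a published method, incubated at 37 °C for 16–18 h; read-out is the minimum inhibitory concentration. C. krusei and C. glabrata strains came from the University of Texas Medical Center. C. albicans UCD FR1 was raised in-house by repeated passage through Sabouraud medium containing inhibitory fluconazole concentrations.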

Experiment [2] has as its system Nakaseomyces glabratus. In words: Antimicrobial activity against Candida glabrata after 16 to 18 hrs by microbroth dilution assay. It counts as functional. In short, it runs like this: as §1
Experiment [3] has as its system Candida albicans. The experiment is described as follows: Antimicrobial activity against fluconazole-resistant Candida albicans ATCC 14503 after 16 to 18 hrs by microbroth dilution assay. It is filed as functional. A digest of the protocol: as §1
The subject of experiment [4] is Pichia kudriavzevii. In words: Antimicrobial activity against Candida krusei after 16 to 18 hrs by microbroth dilution assay. It counts as functional. In short, it runs like this: as §1
For the next experiment, the species on record is Oryctolagus cuniculus. The experiment is described as follows: Inhibition of IP3-sensitive Ca2+ channel activity in endoplasmic reticulum of rabbit cerebellum assessed as Ca2+ release. It is filed as tissue-based.
Experiment [5] deals with Candida albicans. The experiment is described as follows: Antimicrobial activity against fluconazole-resistant Candida albicans ATCC 14503 up to 300 ug/disk by disk diffusion method. It is filed as functional, organism-based.
The test system of experiment [6] is Pichia kudriavzevii. The experiment is described as follows: Antimicrobial activity against Candida krusei up to 300 ug/disk by disk diffusion method. It is filed as functional, organism-based. In short, it runs like this: (§2)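 Disk diffusion antifungal test, up to 300 μg/disk, read as a zone of inhibition. C. glabrata and C. krusei were clinical strains from the University of Texas Medical Center. C. albicans UCD FR1 was raised in-house by repeated passage through Sabouraud medium containing inhibitory concentrations of fluconazole.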

For experiment [7], the system named is Nakaseomyces glabratus. The experiment is described as follows: Antimicrobial activity against Candida glabrata up to 300 ug/disk by disk diffusion method. It is filed as functional, organism-based. A digest of the protocol:
as §2

Experiment [8] has as its system Candida albicans. In words: Antimicrobial activity against Candida albicans UCD FRI up to 300 ug/disk by disk diffusion method. It counts as functional, organism-based. A digest of the protocol: as §2

Each structure is given as a SMILES string. In brackets after ≈: the same amount, converted by molar mass. Activity calls are given as the source filed them. No cut-off for these calls is given here.

With `O[C@]12CCCCCC[C@@H]3CCN4CCC[C@H](CCCCCC[C@@H]5CCN(CCC1)[C@H]2O5)[C@@H]4O3` [(+)-DEMETHYLXESTOSPONGIN B], the MIC against Candida albicans [1] is 30 µg/mL (≈ 64.8 µM); in the experiment on Nakaseomyces glabratus [2] it was 30 µg/mL (≈ 64.8 µM); in the experiment with Candida albicans [3] it was 100 µg/mL (≈ 216 µM); against Pichia kudriavzevii [4] it was 30 µg/mL (≈ 64.8 µM).
For `C[C@@H]1[C@H](O)[C@@H](C)/C=C/C=C/C=C/C=C/C=C/C=C/C=C/[C@H](O[C@@H]2O[C@H](C)[C@@H](O)[C@H](N)[C@@H]2O)C[C@@H]2O[C@](O)(C[C@@H](O)C[C@@H](O)[C@H](O)CC[C@@H](O)C[C@@H](O)CC(=O)O[C@H]1C)C[C@H](O)[C@H]2C(=O)O` [AMPHOTERICIN B], the minimum inhibitory concentration (MIC) was determined as 1 µg/mL (≈ 1.08 µM) against Candida albicans [1], 1 µg/mL (≈ 1.08 µM) against Nakaseomyces glabratus [2] and 0.3 µg/mL (≈ 0.325 µM) in the experiment with Candida albicans [3].
As to `O[C@H]1C[C@H]2CCCCCC[C@@H]3CCN4CCC[C@@H](CCCCCC[C@@H]5CCN(C1)[C@H]2O5)[C@@H]4O3`, in the experiment filed under Oryctolagus cuniculus, the ED50 was 6400 nM. Moreover, the result with Candida albicans [5], with Pichia kudriavzevii [6], in the experiment with Nakaseomyces glabratus [7] and with Candida albicans [8] was inactive.
As for `OC(Cn1cncn1)(Cn1cncn1)c1ccc(F)cc1F` [FLUCONAZOLE], the MIC amounted to 100 µg/mL (≈ 327 µM) against Candida albicans [1], 100 µg/mL (≈ 327 µM) in the experiment with Nakaseomyces glabratus [2], 1 µg/mL (≈ 3.27 µM) against Candida albicans [3] and 100 µg/mL (≈ 327 µM) against Pichia kudriavzevii [4].
As to `O[C@]12CCCCCC[C@@H]3CCN4CCC[C@@H](CCCCCC[C@@H]5CCN(CCC1)[C@H]2O5)[C@@H]4O3`, the MIC in the experiment on Candida albicans [1], in the experiment on Nakaseomyces glabratus [2], against Candida albicans [3] and against Pichia kudriavzevii [4] was 100 µg/mL (≈ 216 µM) in each case. For the same compound, the ED50 in the experiment listed under Oryctolagus cuniculus stood at 800 nM.
Consider `C1CCC[C@H]2CCCN3CC[C@@H](CCCCCC[C@@H]4CCCN5CC[C@@H](CC1)O[C@@H]45)O[C@@H]23`, for which the MIC amounted to 100 µg/mL (≈ 224 µM) in the experiment with Candida albicans [1], 30 µg/mL (≈ 67.2 µM) in the experiment with Nakaseomyces glabratus [2], 100 µg/mL (≈ 224 µM) against Candida albicans [3] and 30 µg/mL (≈ 67.2 µM) with Pichia kudriavzevii [4]. Moreover, the ED50 in the experiment filed under Oryctolagus cuniculus is 300 nM.
For `C1CCC[C@@H]2CCCN3CC[C@@H](CCCCCC[C@@H]4CCCN5CC[C@@H](CC1)O[C@@H]45)O[C@@H]23`, the MIC against Candida albicans [1], with Nakaseomyces glabratus [2], with Candida albicans [3] and against Pichia kudriavzevii [4] was 100 µg/mL (≈ 224 µM) in each case.
